Laboratory results reported in ChEMBL document CHEMBL4699441, “Identification and Preclinical Evaluation of the Bicyclic Pyrimidine γ-Secretase Modulator BMS-932481” (ACS Med Chem Lett, 2019).
Active and inactive are the calls of the source. The calls are words filed in the database; no cut-off is given here.

Assays:
[1] = Reduction in amyloid beta (1 to 42) secretion in brain in triple transgenic LaFerla mouse at 30 mg/kg, po measured after 3 hrs relative to control; assay type: functional
Method in brief: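 Triple transgenic LaFerla mice (APP Swedish, MAPT P301L, PSEN1 M146V) given 30 mg/kg po; brain Aβ1-42 measured 3 h postdose; n = 3.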

[2] = Ratio of drug level in brain to plasma in triple transgenic LaFerla mouse at 30 mg/kg, po measured after 3 hrs; assay type: ADME, organism-based
[3] = Inhibition of amyloid beta (1 to 42) secretion in human H4 cells overexpressing APP incubated for overnight by HTRF analysis; assay type: functional, cell-based
[4] = Toxicity in rat assessed as hepatocellular necrosis at 10 to 100 mg/kg, po administered for 4 days by histological assay; assay type: organism-based; details: in vivo, 96 h, dose 10-100 mg/kg, time 4 day
[5] = Stability in human liver microsomes assessed as remaining compound measured after 10 mins by LC-MS/MS analysis; assay type: ADME, Microsome; details: read-out: Stabilty
Method in brief: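 High-throughput microsomal stability: 3 μM substrate, 1 mg/mL microsomal protein, 100 mM sodium phosphate pH 7.4, 37 °C; quenched at 10 min, LC–MS/MS, percent parent remaining reported.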

[6] = biological target: Voltage-gated inwardly rectifying potassium channel KCNH2 (Homo sapiens, UniProt Q12809); test: Inhibition of human ERG by patch clamp method
[7] = Cardiotoxicity in rabbit assessed as NOAEL by telemetric analysis; assay type: toxicity, Oryctolagus cuniculus
[8] = Plasma concentration in Harlan Sprague-Dawley rat at 10 mg/kg, po measured after 3 hrs; assay type: ADME, organism-based
[9] = Toxicity in rat assessed as increase in unconjugated bilirubin in plasma at 10 to 100 mg/kg, po administered for 4 days; assay type: organism-based; details: in vivo, 96 h, dose 10-100 mg/kg, time 4 day
Method in brief: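 Rats dosed orally at 10, 30 and 100 mg/kg for 4 days; plasma inspected and unconjugated bilirubin assessed.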

[10] = Oral bioavailability in Sprague-Dawley rat incubated for 24 hrs by LC-MS/MS analysis; assay type: ADME, organism-based; details: in vivo
[11] = biological target: T1, UDP-glucuronosyltransferase 1A1 (Homo sapiens, UniProt P22309); test: Inhibition of human UGT1A1; assay type: ADME
T1 sequence (P22309 whole entry): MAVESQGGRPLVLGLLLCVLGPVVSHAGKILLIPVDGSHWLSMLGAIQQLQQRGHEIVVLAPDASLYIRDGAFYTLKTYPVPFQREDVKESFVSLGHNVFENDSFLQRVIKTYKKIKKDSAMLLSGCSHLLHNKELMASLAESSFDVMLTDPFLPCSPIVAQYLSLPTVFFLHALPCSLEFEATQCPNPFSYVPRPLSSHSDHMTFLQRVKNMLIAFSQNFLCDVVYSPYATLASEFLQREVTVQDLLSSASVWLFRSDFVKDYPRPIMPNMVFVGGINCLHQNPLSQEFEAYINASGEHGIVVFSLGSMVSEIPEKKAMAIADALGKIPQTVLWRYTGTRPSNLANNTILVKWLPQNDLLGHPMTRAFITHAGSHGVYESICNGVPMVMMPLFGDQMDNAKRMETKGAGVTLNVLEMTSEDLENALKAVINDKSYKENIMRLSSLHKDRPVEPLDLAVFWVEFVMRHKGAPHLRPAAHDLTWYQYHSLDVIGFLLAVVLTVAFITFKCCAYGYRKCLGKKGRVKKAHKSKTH

[12] = Plasma concentration in triple transgenic LaFerla mouse at 30 mg/kg, po measured after 3 hrs; assay type: ADME, organism-based
Rattus norvegicus = species on record: Rattus norvegicus; test: Antialzheimer activity in Harlan Sprague-Dawley rat brain assessed as reduction in amyloid beta (1 to 42) AUC relative to control; assay type: functional; design: scale not given: the % may be the effect or the level left
[13] = Fraction unbound in human plasma measured after 24 hrs by LC-MS/MS analysis; assay type: ADME, cell-free
[14] = Oral bioavailability in cynomolgus monkey incubated for 24 hrs by LC-MS/MS analysis; assay type: ADME, organism-based, Macaca fascicularis; details: in vivo
[15] = biological target: T2, Solute carrier organic anion transporter family member 1B1 (Homo sapiens, UniProt Q9Y6L6); test: Inhibition of OATP1B1 (unknown origin); assay type: ADME
T2 sequence (Q9Y6L6 whole entry): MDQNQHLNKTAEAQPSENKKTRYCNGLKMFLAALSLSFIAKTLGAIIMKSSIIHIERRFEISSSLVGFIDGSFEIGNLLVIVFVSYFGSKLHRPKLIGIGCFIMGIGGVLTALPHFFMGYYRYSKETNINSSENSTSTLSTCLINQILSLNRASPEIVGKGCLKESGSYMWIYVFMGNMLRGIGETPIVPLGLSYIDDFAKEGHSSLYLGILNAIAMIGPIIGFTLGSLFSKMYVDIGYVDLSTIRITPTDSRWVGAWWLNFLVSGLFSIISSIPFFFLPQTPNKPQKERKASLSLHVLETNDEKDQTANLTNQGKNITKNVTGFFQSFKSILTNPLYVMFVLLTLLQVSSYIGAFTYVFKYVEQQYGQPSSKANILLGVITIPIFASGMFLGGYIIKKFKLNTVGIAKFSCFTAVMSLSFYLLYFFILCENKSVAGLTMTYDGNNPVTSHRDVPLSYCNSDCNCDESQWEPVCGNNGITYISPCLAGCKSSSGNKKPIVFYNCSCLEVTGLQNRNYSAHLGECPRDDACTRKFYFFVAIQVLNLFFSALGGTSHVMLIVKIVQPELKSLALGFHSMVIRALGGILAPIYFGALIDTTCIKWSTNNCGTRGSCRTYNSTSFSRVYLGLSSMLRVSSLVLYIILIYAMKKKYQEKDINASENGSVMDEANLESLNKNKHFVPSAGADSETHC

[16] = Octanol/water partition coefficient, logD of the compound at pH 6.5 by shake flask method; assay type: physicochemical
Method in brief: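 Octanol/water partitioning by shake flask at pH 6.5.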

[17] = Oral bioavailability in Beagle dog incubated for 24 hrs by LC-MS/MS analysis; assay type: ADME, organism-based, Canis lupus familiaris; details: in vivo
Homo sapiens [18] = test: Antialzheimer activity in human assessed as reduction in amyloid beta (1 to 42) AUC at 1.3 mg/kg qd relative to control; design: scale not given: the % may be the effect or the level left
Homo sapiens [19] = test: as above; design: scale not given: the % may be the effect or the level left; remark: listed apart in the source
[20] = Reduction in amyloid beta (1 to 42) secretion in brain in Harlan Sprague-Dawley rat at 10 mg/kg, po measured after 3 hrs relative to control; assay type: functional
Method in brief: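 Sprague–Dawley rats dosed 10 mg/kg po; brain Aβ1-42 measured 3 h postdose; n = 5.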

[21] = AUC (0 to 24 hrs) in Harlan Sprague-Dawley rat incubated for 24 hrs by LC-MS/MS analysis; assay type: ADME; design: time 24 hrs; details: in vivo
H4 [22] = test: Induction of amyloid beta (1 to 38) secretion in human H4 cells overexpressing APP incubated for overnight by Western blot analysis; assay type: functional, cell-based
H4 [23] = test: Induction of amyloid beta (1 to 37) secretion in human H4 cells overexpressing APP incubated for overnight by Western blot analysis; assay type: functional, cell-based
[24] = Suppression of total amyloid beta secretion in human H4 cells overexpressing APP incubated for overnight by Western blot analysis; assay type: ADME, cell-based

Sequence of Voltage-gated inwardly rectifying potassium channel KCNH2 (Q12809 whole entry): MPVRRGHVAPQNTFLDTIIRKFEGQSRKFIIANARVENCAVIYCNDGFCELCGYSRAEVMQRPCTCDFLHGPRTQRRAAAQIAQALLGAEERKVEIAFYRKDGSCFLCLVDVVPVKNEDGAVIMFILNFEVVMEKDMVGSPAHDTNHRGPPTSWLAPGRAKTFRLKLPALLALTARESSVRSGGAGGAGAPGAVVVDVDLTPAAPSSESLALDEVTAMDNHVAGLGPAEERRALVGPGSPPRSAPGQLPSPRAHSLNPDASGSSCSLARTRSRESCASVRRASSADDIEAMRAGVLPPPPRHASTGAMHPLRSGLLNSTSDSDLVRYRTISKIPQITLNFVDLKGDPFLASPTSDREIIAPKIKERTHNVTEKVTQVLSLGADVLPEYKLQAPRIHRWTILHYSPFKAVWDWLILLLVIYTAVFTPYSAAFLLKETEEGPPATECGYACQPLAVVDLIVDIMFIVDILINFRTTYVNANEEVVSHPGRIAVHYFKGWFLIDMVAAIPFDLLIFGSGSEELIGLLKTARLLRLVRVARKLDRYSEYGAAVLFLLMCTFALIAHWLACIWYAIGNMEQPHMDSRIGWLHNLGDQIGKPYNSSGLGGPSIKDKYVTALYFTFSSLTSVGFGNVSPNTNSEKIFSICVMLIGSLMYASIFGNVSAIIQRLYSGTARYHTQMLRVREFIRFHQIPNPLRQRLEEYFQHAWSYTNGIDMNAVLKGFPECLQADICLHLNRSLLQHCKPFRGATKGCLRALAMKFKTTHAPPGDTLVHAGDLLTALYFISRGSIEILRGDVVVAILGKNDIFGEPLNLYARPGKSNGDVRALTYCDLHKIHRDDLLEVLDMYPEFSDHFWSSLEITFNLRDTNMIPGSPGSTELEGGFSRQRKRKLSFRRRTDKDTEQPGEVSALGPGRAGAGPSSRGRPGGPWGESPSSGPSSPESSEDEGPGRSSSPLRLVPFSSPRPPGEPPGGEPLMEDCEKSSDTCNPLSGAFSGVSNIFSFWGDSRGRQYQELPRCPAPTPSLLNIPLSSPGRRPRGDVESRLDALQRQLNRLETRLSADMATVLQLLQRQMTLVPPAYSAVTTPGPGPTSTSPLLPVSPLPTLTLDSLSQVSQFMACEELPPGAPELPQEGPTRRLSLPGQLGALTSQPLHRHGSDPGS

CNc1nc(Cc2ccccc2)nc(Nc2ccc(-n3cnc(C)c3)c(OC)c2)n1
inhibition in vivo at 30 mg/kg [1]: 32% | BPR [2]: 0.47 | IC50 [3]: 31 nM

CNc1nc(Nc2ccc(-n3cnc(Cl)c3)c(OC)c2)nc2c1CC[C@H]2c1ccccc1
Activity [4]: Toxic | remaining at 10 min [5]: 96% | inhibition in vivo at 30 mg/kg [1]: 86% | IC50 [6]: 200 nM | NOAEL [7]: 15 µM | concentration at 3 h [8]: 1700 nM | IC50 [3]: 2 nM | Activity [9]: Toxic | F [10]: 49% | IC50 [11]: 1400 nM | concentration at 3 h [12]: 2100 nM | Activity (Rattus norvegicus): 25% | Fu [13]: 0.1% | bioavailability [14]: 44% | IC50 [15]: 690 nM | logD [16]: 4.42 | bioavailability [17]: 64% | Activity (Homo sapiens [18]): 25% | Activity (Homo sapiens [19]): 25% | inhibition in vivo at 10 mg/kg [20]: 59% | AUC(0-t) at 24 h [21]: 7.6 µM·h

CNc1nc(Nc2ccc(-n3cncn3)c(OC)c2)nc(-c2ccccc2)n1
Activity (H4 [22]): Active | IC50 [3]: 120 nM | Activity (H4 [23]): Active | Activity [24]: Non-Toxic
